Experiments:
[1] = molecular target: Kappa-type opioid receptor (Cavia porcellus) (UniProt P41144); test: Binding affinity towards kappa-opioid receptor by displacement of [3H]EKC in guinea pig cortical tissue at 100 nM
Procedure, shortened: (§1)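 [3H]EKC binding to guinea pig cortical tissue, with fentanyl and DADL present to block mu and delta sites. Percent displacement measured at 10 and 100 nM test compound, run in triplicate.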

[2] = system: Rattus norvegicus; test: Tested for concentration required to reduce the food consumption by 20 % subcutaneously; type: functional
Procedure, shortened: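 Obese Zucker rats, 3-4 months old, trained to eat only 8 am-4 pm. Groups of 4 (2 male, 2 female), with one saline control group daily. Compound in saline with 10% DMSO, given sc on 3 consecutive days, typical doses 5.0-0.08 mg/kg (0.02-20 in some cases). Intake measured over the first 4 h. ED20 from regression of the linear portion of the dose-response curve.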

[3] = molecular target: Kappa-type opioid receptor (Mus musculus) (UniProt P33534); test: Antagonist activity towards U50 488 induced kappa opioid receptor by mouse writhing assay at 2.5 mg/kg subcutaneously; type: functional, organism-based; design: dose 2.5 mg/kg
Sequence of Kappa-type opioid receptor (Mus musculus) (P33534 whole entry): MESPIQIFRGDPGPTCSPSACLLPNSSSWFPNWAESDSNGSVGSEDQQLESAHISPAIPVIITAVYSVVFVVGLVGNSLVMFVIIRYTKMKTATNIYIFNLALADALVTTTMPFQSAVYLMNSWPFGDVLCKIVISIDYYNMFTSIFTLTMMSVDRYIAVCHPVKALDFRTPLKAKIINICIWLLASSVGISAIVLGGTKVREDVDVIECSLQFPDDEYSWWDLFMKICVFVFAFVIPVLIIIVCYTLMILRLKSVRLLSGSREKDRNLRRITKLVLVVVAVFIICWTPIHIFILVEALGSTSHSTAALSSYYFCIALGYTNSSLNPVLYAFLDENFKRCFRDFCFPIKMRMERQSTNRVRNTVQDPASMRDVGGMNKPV
Procedure, shortened: (§2)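 Mouse acetic acid writhing: 0.6% acetic acid ip, writhes counted for 10 min starting 5 min after injection. 5 mice/point, ≥5 doses varied 2-fold, each mouse used once. AD50 = antagonist dose reducing agonist-induced writhing inhibition to 50%.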

[4] = molecular target: Kappa-type opioid receptor (Cavia porcellus) (UniProt P41144); test: Binding affinity towards kappa-opioid receptor by displacement of [3H]EKC in guinea pig cortical tissue at 10 nM; procedure, shortened: as §1
[5] = molecular target: Mu-type opioid receptor (Mus musculus) (UniProt P42866); test: Antagonistic activity towards morphine induced mu-opioid receptor by mouse writhing assay at 1.25 mg/kg subcutaneously; type: functional, organism-based; design: dose 1.25 mg/kg
Sequence of Mu-type opioid receptor (Mus musculus) (P42866 whole entry): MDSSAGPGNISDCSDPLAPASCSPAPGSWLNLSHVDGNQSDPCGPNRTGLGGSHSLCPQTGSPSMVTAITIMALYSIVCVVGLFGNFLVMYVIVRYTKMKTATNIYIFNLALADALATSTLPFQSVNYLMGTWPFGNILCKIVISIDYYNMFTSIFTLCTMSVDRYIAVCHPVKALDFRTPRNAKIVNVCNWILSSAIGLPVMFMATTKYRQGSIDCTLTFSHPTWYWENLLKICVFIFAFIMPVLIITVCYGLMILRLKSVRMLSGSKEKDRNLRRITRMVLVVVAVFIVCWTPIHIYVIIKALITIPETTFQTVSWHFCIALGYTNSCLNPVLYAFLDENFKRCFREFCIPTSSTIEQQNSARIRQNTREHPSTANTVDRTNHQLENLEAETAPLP
Procedure, shortened: as §2, with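 “injection. Agonist (morphine 1.25 mg/kg or U50,488 2.5 mg/kg) and antagonist given sc 20 min before acid.” for “injection.”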

[6] = molecular target: Kappa-type opioid receptor (Rattus norvegicus) (UniProt P34975); test: Antagonism of bremazocine induced kappa receptor diuresis in rats at a concentration of 0.08 mg/kg subcutaneously; type: functional, organism-based; design: dose 0.08 mg/kg
Sequence of Kappa-type opioid receptor (Rattus norvegicus) (P34975 whole entry): as the sequence (P33534 whole entry) above, with D11E, S17A, S51P, A308V counted along it
Procedure, shortened: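 Male Long-Evans hooded rats (350-500 g), reused no more than twice weekly. Bremazocine 0.08 mg/kg sc, test antagonist sc on the opposite side without delay. Rats housed in metabolism cages; urine volume recorded at 2 and 5 h. 3 rats/dose, doses varied 2-fold. AD50 = dose reducing cumulative 5-h induced urination by 50%.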

[7] = molecular target: Kappa-type opioid receptor (Cavia porcellus, UniProt P41144); test: Binding affinity towards kappa opioid receptor by displacement of [3H]EKC in guinea pig cortical tissue
Sequence of Kappa-type opioid receptor (P41144 whole entry): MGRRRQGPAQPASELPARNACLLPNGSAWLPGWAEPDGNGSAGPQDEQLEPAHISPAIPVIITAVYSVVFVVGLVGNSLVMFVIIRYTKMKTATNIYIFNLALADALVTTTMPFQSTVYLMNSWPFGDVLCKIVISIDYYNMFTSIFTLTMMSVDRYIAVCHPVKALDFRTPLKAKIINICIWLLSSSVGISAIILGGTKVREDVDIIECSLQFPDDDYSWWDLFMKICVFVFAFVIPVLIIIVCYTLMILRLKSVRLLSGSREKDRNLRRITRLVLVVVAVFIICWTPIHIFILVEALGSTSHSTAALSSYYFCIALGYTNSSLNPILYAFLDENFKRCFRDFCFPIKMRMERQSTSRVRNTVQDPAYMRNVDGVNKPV
Procedure, shortened: (§3)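 Radioligand displacement. Kappa: [3H]EKC, guinea pig cortex, with fentanyl and DADL added to block mu/delta binding. Delta: [3H]DADL, rat brain homogenate.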

[8] = molecular target: Mu-type opioid receptor (Rattus norvegicus, UniProt P33535); test: Binding affinity towards mu-opioid receptor by the displacement of [3H]Nal in rat brain homogenates; type: tissue-based
Sequence of Mu-type opioid receptor (P33535 whole entry): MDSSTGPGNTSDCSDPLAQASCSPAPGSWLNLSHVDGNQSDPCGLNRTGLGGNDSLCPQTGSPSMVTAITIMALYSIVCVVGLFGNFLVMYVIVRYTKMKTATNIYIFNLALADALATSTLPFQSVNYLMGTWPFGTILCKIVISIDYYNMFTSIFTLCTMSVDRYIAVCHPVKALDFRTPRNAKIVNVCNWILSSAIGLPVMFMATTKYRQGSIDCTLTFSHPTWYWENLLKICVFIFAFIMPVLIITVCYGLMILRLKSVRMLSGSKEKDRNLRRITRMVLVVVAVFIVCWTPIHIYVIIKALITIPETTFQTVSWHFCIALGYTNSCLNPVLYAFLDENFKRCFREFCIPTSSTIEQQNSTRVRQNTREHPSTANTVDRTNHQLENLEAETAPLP

[9] = molecular target: Delta-type opioid receptor (Rattus norvegicus, UniProt P33533); test: Binding affinity towards delta-opioid receptor by displacement of [3H]DADL in rat brain homogenates; type: tissue-based; procedure, shortened: as §3
Sequence of Delta-type opioid receptor (P33533 whole entry): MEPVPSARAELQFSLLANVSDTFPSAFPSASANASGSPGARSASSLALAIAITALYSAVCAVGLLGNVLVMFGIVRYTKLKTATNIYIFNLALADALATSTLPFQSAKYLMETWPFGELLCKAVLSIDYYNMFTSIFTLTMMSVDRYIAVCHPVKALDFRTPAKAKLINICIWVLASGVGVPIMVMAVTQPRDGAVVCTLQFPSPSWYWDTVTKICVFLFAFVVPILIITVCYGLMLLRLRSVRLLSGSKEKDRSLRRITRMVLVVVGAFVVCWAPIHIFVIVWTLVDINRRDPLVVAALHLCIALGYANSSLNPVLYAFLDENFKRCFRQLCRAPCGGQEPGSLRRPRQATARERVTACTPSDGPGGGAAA

[10] = Rattus norvegicus, sc, read-out: ED50

Sequence of Kappa-type opioid receptor (Cavia porcellus) (P41144 whole entry): as the sequence (P41144 whole entry) above

Structure (SMILES)	Displacement [1] [%]	ED50 [2, 10] [mg/kg]	AD50 [3] [mg/kg]	Displacement [4] [%]	AD50 [5] [mg/kg]	AD50 [6] [mg/kg]	Ki [7] [nM]	Ki [8] [nM]	ED50 [2] [mg/kg]	Ki [9] [nM]
CCCCCN1CC[C@@](C)(c2cccc(O)c2)[C@@H](C)C1	78	3.8	0.6	44	–	–	–	–	–	–
CCCCCCCN1CC[C@@](C)(c2cccc(O)c2)[C@@H](C)C1	87	0.4	> 0.64	57	0.21	3.3	–	–	–	–
C[C@H]1CN(CCCc2cccs2)CC[C@@]1(C)c1cccc(O)c1 (stereo in doubt; 41)	–	–	–	–	–	1.18	–	–	–	–
C[C@H]1CN(CC2CCCCC2)CC[C@@]1(C)c1cccc(O)c1	–	> 20	0.47	–	1.1	4.6	29	17	–	–
C[C@H]1CN(CCC2CCCCC2)CC[C@@]1(C)c1cccc(O)c1	–	3.6	0.12	–	0.1	0.69	2.3	0.65	–	–
CCCCCCN1CC[C@@](C)(c2cccc(O)c2)[C@@H](C)C1 (stereo in doubt; 37)	–	–	–	–	–	–	–	1.1	0.19	–
C=C1CC[C@@]2(O)[C@H]3Cc4ccc(O)c5c4[C@@]2(CCN3CC2CC2)[C@H]1O5	–	1.5	0.14	–	0.02	0.99	2	0.29	–	3.4
CCCCCCN1CC[C@@](C)(c2cccc(O)c2)[C@@H](C)C1 (stereo in doubt; 16)	–	–	–	–	–	–	–	–	0.51	–
C[C@H]1CN(CCC2C=CCC2)CC[C@@]1(C)c1cccc(O)c1 (stereo not given in full)	–	0.44	0.12	–	0.11	1.4	1	12	–	–
CCCCCCN1CC[C@](C)(c2cccc(O)c2)[C@H](C)C1	–	1.17	0.29	–	0.21	1.34	–	5.61	–	–
CC(C)CCCCN1CC[C@@](C)(c2cccc(O)c2)[C@@H](C)C1 (stereo in doubt; 21)	–	–	–	–	–	–	5.9	0.46	0.06	–
CC(C)C(O)CCN1CC[C@@](C)(c2cccc(O)c2)[C@@H](C)C1 (stereo not given in full)	–	0.65	0.35	–	0.14	0.17	6.9	2.6	–	–
C[C@H]1CN(CCCc2cccs2)CC[C@@]1(C)c1cccc(O)c1 (stereo in doubt; 29)	–	0.07	–	–	–	–	–	–	–	–
C[C@H]1CN(CCCc2ccccc2)CC[C@@]1(C)c1cccc(O)c1	–	1.3	5.3	–	–	–	–	–	–	–
C[C@H]1CN(CCC(O)c2cccs2)CC[C@@]1(C)c1cccc(O)c1 (stereo not given in full)	–	0.07	–	–	–	–	–	–	–	–
CC(C)CCCCN1CC[C@@](C)(c2cccc(O)c2)[C@@H](C)C1 (stereo in doubt; 39)	–	–	–	–	–	–	1.91	0.89	0.14	–
C[C@H]1CN(CCC(=O)C2CCCCC2)CC[C@@]1(C)c1cccc(O)c1	–	0.13	0.26	–	0.12	–	3.9	0.34	–	–
C=CCN1CC[C@]23c4c5ccc(O)c4O[C@H]2C(=O)CC[C@@]3(O)[C@H]1C5 [NALOXONE]	–	1.2	–	–	–	–	–	–	–	–
C[C@H]1CN(C)CC[C@@]1(C)c1cccc(O)c1	–	4.1	> 5	–	–	> 5	–	–	–	–
C[C@H]1CN(CC[C@@H](O)C2CCCCC2)CC[C@@]1(C)c1cccc(O)c1	–	0.16	0.36	–	0.03	1.1	11.4	2.4	–	–

Reference: ChEMBL document CHEMBL1127053, “3,4-Dimethyl-4-(3-hydroxyphenyl)piperidines: opioid antagonists with potent anorectant activity” (J Med Chem, 1993)
